Measurements taken from ChEMBL document CHEMBL3853360, “Combined Interactions with I1-, I2-Imidazoline Binding Sites and α2-Adrenoceptors To Manage Opioid Addiction” (ACS Med Chem Lett, 2016).

Key:
[1] = Reduction in morphine dependence expression in CD1 mouse assessed as inhibition of naloxone-precipitated jumping at 10 mg/kg, ip administered acutely 15 mins prior to naloxone challenge relative to control; assay type: functional, organism-based
Mus musculus [2] = test: Reduction in morphine dependence acquisition in CD1 mouse assessed as inhibition of naloxone-precipitated rearing frequency at 5 to 10 mg/kg, ip administered 15 mins prior to each morphine challenge relative to control; assay type: functional
How it was run: (§1)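 Mice received i.p. test compound (5 or 10 mg/kg) 15 min before each of repeated morphine injections, with vehicle and morphine-only controls. Withdrawal was then precipitated with naloxone. Jumping frequency and somatic signs (rearing, forepaw tremor, teeth chattering; summed frequency) were scored and compared with the morphine group. Data are mean ± SEM of 6–10 animals.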

[3] = Reduction in morphine dependence expression in CD1 mouse assessed as inhibition of naloxone-precipitated forepaw tremor frequency at 5 mg/kg, ip administered acutely 15 mins prior to naloxone challenge relative to control; assay type: functional, organism-based
[4] = Reduction in morphine dependence expression in CD1 mouse assessed as inhibition of naloxone-precipitated forepaw tremor frequency at 10 mg/kg, ip administered acutely 15 mins prior to naloxone challenge relative to control; assay type: functional, organism-based
[5] = Reduction in morphine dependence expression in CD1 mouse assessed as inhibition of naloxone-precipitated teeth chattering frequency at 5 mg/kg, ip administered acutely 15 mins prior to naloxone challenge relative to control; assay type: functional, organism-based
[6] = Reduction in morphine dependence expression in CD1 mouse assessed as inhibition of naloxone-precipitated rearing frequency at 10 mg/kg, ip administered acutely 15 mins prior to naloxone challenge relative to control; assay type: functional, organism-based
[7] = Displacement of [3H]-2-BFI from I2 receptor imidazoline binding site in Sprague-Dawley rat brain membranes after 30 mins by liquid scintillation counting; assay type: cell membranes, Membrane
How it was run: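 Radioligand competition binding with pKi determined by displacement. I1 sites: [125I]-p-iodoclonidine on rat kidney membranes. I2 sites: [3H]-2-BFI on rat brain membranes. α2-ARs: [3H]-RX821002 on rat brain membranes.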

[8] = target: T1, Alpha-2C adrenergic receptor (Homo sapiens, UniProt P18825); test: Agonist activity at human alpha2c-AR expressed in CHO cells assessed as rate of acidification after 240 mins by cytosensor microphysiometric analysis; assay type: cell-based
T1 sequence (P18825 whole entry): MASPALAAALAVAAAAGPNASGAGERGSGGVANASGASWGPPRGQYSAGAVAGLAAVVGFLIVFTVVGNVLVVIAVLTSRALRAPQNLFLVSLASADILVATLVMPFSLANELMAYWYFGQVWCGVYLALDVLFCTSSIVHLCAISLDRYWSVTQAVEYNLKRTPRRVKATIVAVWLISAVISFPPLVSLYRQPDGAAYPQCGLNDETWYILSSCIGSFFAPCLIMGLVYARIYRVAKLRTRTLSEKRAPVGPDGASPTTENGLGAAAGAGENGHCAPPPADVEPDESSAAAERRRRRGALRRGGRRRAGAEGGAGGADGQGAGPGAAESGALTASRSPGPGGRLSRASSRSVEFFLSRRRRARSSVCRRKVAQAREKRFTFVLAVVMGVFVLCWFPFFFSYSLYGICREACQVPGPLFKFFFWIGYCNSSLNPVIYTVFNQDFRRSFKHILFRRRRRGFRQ
How it was run: (§2)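 Functional assay in CHO cells stably expressing a single human α2-AR subtype (α2A, α2B or α2C), read on a Cytosensor microphysiometer. Outputs are pEC50, intrinsic activity and, for antagonism, pKb. Intrinsic activity is expressed as a fraction of the full agonist (−)-noradrenaline, set at 1. Values are mean ± SEM of 3–5 separate experiments.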

[9] = target: T2, Alpha-2A adrenergic receptor (Homo sapiens) (UniProt P08913); test: Antagonist activity at human alpha2a-AR expressed in CHO cells assessed as inhibition of (-)-noradrenaline-induced acidification rate after 240 mins by cytosensor microphysiometric analysis; assay type: cell-based; how it was run: as §2
T2 sequence (whole entry): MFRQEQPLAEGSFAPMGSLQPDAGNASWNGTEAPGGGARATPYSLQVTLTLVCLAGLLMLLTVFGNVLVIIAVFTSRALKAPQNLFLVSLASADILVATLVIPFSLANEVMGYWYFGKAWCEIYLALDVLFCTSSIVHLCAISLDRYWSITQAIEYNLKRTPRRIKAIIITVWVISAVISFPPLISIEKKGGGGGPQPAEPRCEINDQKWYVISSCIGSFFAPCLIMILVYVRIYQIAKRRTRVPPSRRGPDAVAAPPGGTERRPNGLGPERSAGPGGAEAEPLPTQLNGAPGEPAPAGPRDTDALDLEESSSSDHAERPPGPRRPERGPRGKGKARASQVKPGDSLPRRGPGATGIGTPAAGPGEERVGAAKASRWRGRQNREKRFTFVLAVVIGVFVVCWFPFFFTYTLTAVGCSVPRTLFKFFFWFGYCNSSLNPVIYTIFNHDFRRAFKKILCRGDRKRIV

[10] = Reduction in morphine dependence expression in CD1 mouse assessed as inhibition of naloxone-precipitated teeth chattering frequency at 10 mg/kg, ip administered acutely 15 mins prior to naloxone challenge relative to control; assay type: functional, organism-based
Mus musculus [11] = test: Reduction in morphine dependence acquisition in CD1 mouse assessed as inhibition of naloxone-precipitated jumping at 5 to 10 mg/kg, ip administered 15 mins prior to each morphine challenge relative to control; assay type: functional; how it was run: as §1

Cc1ccccc1NCC1=NCCN1
inhibition [1]: 98%
inhibition (INH) (Mus musculus [2]): 80%
inhibition [3]: 86%
inhibition [4]: 93%
inhibition [5]: 86%
inhibition [6]: 93%
pKi [7]: 8.06
EC50 [8]: 21.9 nM
pKb [9]: 7.58
inhibition [10]: 93%
inhibition (INH) (Mus musculus [11]): 80%
